Laboratory results from PMC11665415 (Neurobiology of Pain, 2024).
Entries after “also recorded” stand apart in the source; their conditions may differ. Like-named read-outs stand apart in the source and are kept apart here.

Experiments:
[1] = system: capsaicin-induced mechanical allodynia; assay: Capsaicin pain model, mechanical allodynia; format: in vivo, mouse; settings: 30 mg/kg IP
Summary of the method: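 Mice got intraplantar capsaicin (12 µg in 10 µL; vehicle 80 % saline, 10 % ethanol, 10 % Tween80) in the left footpad under isoflurane. One h later: single IP dose of test compound at 30 mg/kg or vehicle (30 % DMSO). 50 % paw withdrawal threshold by von Frey up-down method, baseline then 0–4 h post-dose. AUC over 0–4 h. n = 8 per sex. Two-way ANOVA with Tukey; one-way ANOVA with Dunnett for AUC.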

[2] = system: naïve mice; assay: Rotarod test of motor coordination in naïve mice; format: in vivo, mouse; settings: male and female naïve mice, 30 mg/kg IP
Summary of the method: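 Naïve male and female mice received test compound at 30 mg/kg IP, dissolved in 30 % DMSO. Motor coordination measured on the rotarod. A mouse that fell was placed back on the cylinder and the session continued.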

[3] = system: SNI-induced mechanical allodynia; assay: Spared nerve injury; format: in vivo, mouse
Summary of the method: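 On day 28 after spared nerve injury, 50 % paw withdrawal threshold measured by von Frey up-down method, at baseline and from 0 to 6 h after a single IP injection. Doses: 3, 10 and 30 mg/kg in males; 30 mg/kg in females; vehicle 30 % DMSO. AUC over 0–6 h. n = 8. Two-way ANOVA with Tukey; one-way ANOVA with Dunnett.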

[4] = system: voltage-gated calcium channels; format: cell-based, rat
[5] = system: viral entry; settings: 1 µM, multiple cell types; ref Drewry et al., 2022; cited from earlier work
[6] = system: potassium channels; assay: Whole-cell patch-clamp recordings of total potassium currents; format: cell-based, rat
Summary of the method: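 Rat DRG neurons cultured in medium with 10 % FBS and 15 ng/ml NGF, on poly-D-lysine/laminin-coated coverslips at 37 °C, 5 % CO₂, and used within 24 h. Whole-cell patch clamp with test compound (10 µM) or 0.1 % DMSO in the external solution. Current density–voltage and peak current density (pA/pF) given as mean ± SEM.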

[7] = Snapshot/standard pharmacokinetics in CD-1 mice; format: in vivo, mouse; settings: for half-life: male, CD-1, mouse, plasma
[8] = system: voltage-gated sodium channels; format: cell-based, rat; settings: for Effect on density of sodium currents: acute application
[9] = system: SNI-induced cold allodynia; assay: Spared nerve injury; format: in vivo, mouse; settings: for SNI-induced cold allodynia, AUC between 0 and 6 h: day 28 post-SNI
[10] = system: PIKfyve; settings: 403 wild-type human kinases; ref Drewry et al., 2022; cited from earlier work
[11] = system: naïve mice; assay: Mechanical and cold sensitivity in naïve mice; format: in vivo, mouse; settings: male and female naïve mice, 30 mg/kg IP
Summary of the method: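 Naïve male and female mice got test compound at 30 mg/kg IP in 30 % DMSO, with a 1 h wait before testing. Mechanical sensitivity measured with von Frey filaments by the up-down method. Cold sensitivity measured by applying an acetone drop to the hind paw.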

[12] = system: SH-SY5Y cells; settings: SH-SY5Y cells treated at 5 µM; ref Drewry et al., 2022; cited from earlier work
[13] = Snapshot pharmacokinetics in Balb/C mice; format: in vivo, mouse; settings: 10 or 30 mg/kg IP or PO, up to five hours after dosing

Q: With `CN(C)CC#Cc1ccc2[nH]c3c(c2c1)-c1nc(N)ncc1CCC3` [SGC-PIKFYVE-1] as the compound, how does the Capsaicin-induced nociceptive behaviors ([1]; female mice) read?
A: able to reduce the nociceptive behaviors

Q: And the “Duration of reduction of capsaicin-induced allodynia” value ([1]; male mice, 1 h after intraplantar capsaicin)?
A: 2 h

Q: And the “Motor coordination (rotarod)” value [2]?
A: did not induce changes

Q: What about the SNI-induced tactile allodynia ([3]; female mice, 30 mg/kg IP) of the same compound?
A: reduced SNI-induced tactile

Q: What about the “Antiallodynic effect (AUC 0-6 h), dose dependence” value ([3]; male neuropathic mice, 3, 10 and 30 mg/kg IP) of the same compound?
A: dose-dependent

Q: And the “Paw mechanical withdrawal threshold” value ([3]; male neuropathic mice, single IP injection 30 mg/kg, day 28 post-SNI)?
A: increase of the paw mechanical withdrawal threshold for four hours

Q: And the “Calcium current density and peak current” value ([4]; 10 µM, vs 0.1 % DMSO)?
A: unaffected

Q: And the Fast inactivation k ([4]; total calcium currents, SGC-PIKFYVE-1 10 µM, DMSO control 0.99 ± 0.01)?
A: 0.98 ± 0.02

Q: And the Activation k ([4]; total calcium currents, SGC-PIKFYVE-1 10 µM, DMSO control 5.99 ± 0.64)?
A: 5.73 ± 0.58

Q: What about the “Activation V0.5 (mV)” value ([4]; total calcium currents, SGC-PIKFYVE-1 10 µM, DMSO control −4.68 ± 0.73) of the same compound?
A: −4.31 ± 0.67 mV

Q: And the “Fast inactivation V0.5 (mV)” value ([4]; total calcium currents, SGC-PIKFYVE-1 10 µM, DMSO control −36.91 ± 0.73)?
A: −34.76 ± 1.79 mV

Q: What about the “IV curve Peak/density (pA/pF)” value ([4]; total calcium currents, SGC-PIKFYVE-1 10 µM, DMSO control −107.71 ± 14.20) of the same compound?
A: −113.06 ± 13.24 pA/pF

Q: And the Viral entry [5]?
A: inhibited viral entry

Q: And the “IK+ current or peak densities” value ([6]; acute treatment, 10 μM, vs 0.1 % DMSO)?
A: did not alter

Q: What about the “IV curve Peak/density (pA/pF)” value ([6]; total potassium currents, SGC-PIKFYVE-1 10 µM, DMSO control 184.90 ± 17.17) of the same compound?
A: 213.92 ± 21.52 pA/pF

Q: What about the “Oral bioavailability and in vivo stability (snapshot PK)” value ([7]; CD-1 mice, 10 mg/kg IP or PO, five-hour time course) of the same compound?
A: exhibited oral bioavailability and remained relatively stable in vivo

Q: What about the “Detectability in plasma over twenty-four hours” value ([7]; CD-1 mice, 10 mg/kg IP or PO, no time points between 8 and 24 h) of the same compound?
A: no longer detectable after eight hours

Q: What about the “Adverse effects / tolerability” value ([7]; CD-1 mice, 30 mg/kg) of the same compound?
A: did not induce any adverse effects; also recorded: well tolerated

Q: And the “Detectability in plasma over twenty-four hours” value ([7]; CD-1 mice, 30 mg/kg IP or PO)?
A: not detectable after eight hours

Q: What about the “Plasma concentration relative to cellular affinity for PIKfyve” value ([7]; CD-1 mice, 30 mg/kg twice daily (BID) IP or PO) of the same compound?
A: well above its cellular affinity for PIKfyve

Q: And the half-life ([7]; ip)?
A: ~3.5 h

Q: What about the half-life ([7]; po, 30 mg/kg) of the same compound?
A: 3.5 h

Q: What about the Voltage-dependence of activation ([8]; 10 µM, compared to the vehicle) of the same compound?
A: remained unchanged

Q: And the “Hyperpolarizing shift in the voltage-dependence of inactivation” value ([8]; 10 µM, vs vehicle)?
A: 4 mV

Q: What about the Activation k ([8]; SGC-PIKFYVE-1 1 µM, DMSO control 4.93 ± 0.44) of the same compound?
A: 6.54 ± 0.66

Q: What about the Fast inactivation k ([8]; SGC-PIKFYVE-1 1 µM, DMSO control −13.64 ± 1.53) of the same compound?
A: −14.49 ± 1.69

Q: What about the “Activation V0.5 (mV)” value ([8]; SGC-PIKFYVE-1 1 µM, DMSO control −21.776 ± 0.50) of the same compound?
A: −21.09 ± 0.74 mV

Q: And the “Fast inactivation V0.5 (mV)” value ([8]; SGC-PIKFYVE-1 1 µM, DMSO control −53.6 ± 1.56)?
A: −51.69 ± 1.67 mV

Q: And the Activation k ([8]; SGC-PIKFYVE-1 10 µM, ProTxII set (Fig. 1), DMSO control 4.25 ± 0.42)?
A: 4.89 ± 0.56

Q: And the Fast inactivation k ([8]; SGC-PIKFYVE-1 10 µM, ProTxII set (Fig. 1), DMSO control −11.11 ± 0.74)?
A: −10.32 ± 0.73

Q: And the “Activation V0.5 (mV)” value ([8]; SGC-PIKFYVE-1 10 µM, ProTxII set (Fig. 1), DMSO control −20.48 ± 0.48)?
A: −20.11 ± 0.63 mV

Q: And the “Fast inactivation V0.5 (mV)” value ([8]; SGC-PIKFYVE-1 10 µM, ProTxII set (Fig. 1), DMSO control −47.42 ± 0.79)?
A: −51.51 ± 0.79 mV

Q: What about the “IV curve Peak/density (pA/pF)” value ([8]; SGC-PIKFYVE-1 10 µM, ProTxII set (Fig. 1), DMSO control −533.2 ± 42.99) of the same compound?
A: −348.7 ± 38.42 pA/pF

Q: And the Activation k ([8]; SGC-PIKFYVE-1 10 µM, VX-548 set (Fig. 2), DMSO control 3.70 ± 0.39)?
A: 3.73 ± 0.47

Q: What about the Fast inactivation k ([8]; SGC-PIKFYVE-1 10 µM, VX-548 set (Fig. 2), DMSO control −12.25 ± 1.08) of the same compound?
A: −10.25 ± 1.63

Q: And the “Activation V0.5 (mV)” value ([8]; SGC-PIKFYVE-1 10 µM, VX-548 set (Fig. 2), DMSO control −24.61 ± 0.44)?
A: −20.18 ± 0.55 mV

Q: What about the “Fast inactivation V0.5 (mV)” value ([8]; SGC-PIKFYVE-1 10 µM, VX-548 set (Fig. 2), DMSO control −52.39 ± 1.14) of the same compound?
A: −58.85 ± 1.79 mV

Q: And the “IV curve Peak/density (pA/pF)” value ([8]; SGC-PIKFYVE-1 10 µM, VX-548 set (Fig. 2), DMSO control −358.2 ± 32.87)?
A: −189.7 ± 47.11 pA/pF

Q: And the “Effect on density of sodium currents” value ([8]; 1 µM)?
A: but not at 1 µM

Q: And the “Effect on density of sodium currents” value ([8]; 10 µM)?
A: decrease in the density of sodium currents

Q: And the SNI-induced cold allodynia ([9]; female mice, 30 mg/kg IP)?
A: reduced

Q: And the “SNI-induced cold allodynia, AUC between 0 and 6 h” value ([9]; female mice, 30 mg/kg IP)?
A: reversed SNI-induced cold allodynia

Q: And the “SNI-induced cold allodynia, AUC between 0 and 6 h” value ([9]; male mice, 30 mg/kg IP)?
A: reversed SNI-induced cold allodynia

Q: What about the SNI-induced cold allodynia ([9]; male mice, 3, 10 and 30 mg/kg IP) of the same compound?
A: reduced SNI-induced cold allodynia for six hours in a dose-dependent manner

Q: And the Kinome selectivity [10]?
A: highly selective for PIKfyve

Q: And the “Mechanical and cold sensitivity” value [11]?
A: did not induce changes

Q: And the Lysosomal homeostasis [12]?
A: impacted lysosomal homeostasis

Q: What about the “Plasma concentration relative to cellular affinity for PIKfyve” value [13] of the same compound?
A: maintained well above the cellular affinity for PIKfyve

Q: For `COc1c([C@H]2[C@H](C(=O)Nc3ccnc(C(N)=O)c3)O[C@@](C)(C(F)(F)F)[C@H]2C)ccc(F)c1F` [VX-548, reference compound], which Activation k ([8]; VX-548 5 nM, DMSO control 3.70 ± 0.39) is on record?
A: 6.18 ± 0.88

Q: And the Fast inactivation k ([8]; VX-548 5 nM, DMSO control −12.25 ± 1.08)?
A: −9.98 ± 0.99

Q: What about the “Activation V0.5 (mV)” value ([8]; VX-548 5 nM, DMSO control −24.61 ± 0.44) of the same compound?
A: −19.51 ± 0.98 mV

Q: And the “Fast inactivation V0.5 (mV)” value ([8]; VX-548 5 nM, DMSO control −52.39 ± 1.14)?
A: −59.85 ± 1.10 mV

Q: And the “IV curve Peak/density (pA/pF)” value ([8]; VX-548 5 nM, DMSO control −358.2 ± 32.87)?
A: −200.5 ± 35.37 pA/pF

Q: With `Cc1cccc(/C=N/Nc2cc(N3CCOCC3)nc(OCCc3ccccn3)n2)c1` [apilimod, reference compound] as the compound, how does the Lysosomal homeostasis [12] read?
A: impacted lysosomal homeostasis

Q: Which results are given for ProTxII [reference compound]?
A: Activation k ([8]; ProTxII 5 nM, DMSO control 4.25 ± 0.42): 4.17 ± 0.49; Fast inactivation k ([8]; ProTxII 5 nM, DMSO control −11.11 ± 0.74): −11.11 ± 1.15; Activation V0.5 (mV) ([8]; ProTxII 5 nM, DMSO control −20.48 ± 0.48): −14.89 ± 0.57 mV; Fast inactivation V0.5 (mV) ([8]; ProTxII 5 nM, DMSO control −47.42 ± 0.79): −53.17 ± 1.24 mV; IV curve Peak/density (pA/pF) ([8]; ProTxII 5 nM, DMSO control −533.2 ± 42.99): −207.3 ± 57.12 pA/pF
